The source made the active and inactive calls. The calls are words filed in the database; no cut-off is given here. Where only a bound is given, the exact number is not on record here.

From ChEMBL document CHEMBL1955833, “Wnt inhibition correlates with human embryonic stem cell cardiomyogenesis: a structure-activity relationship study based on inhibitors for the Wnt response” (J Med Chem, 2012) come the findings set out here.

Series [1] in a line: Inhibition of beta-catenin-dependent canonical Wnt3A pathway in human HEK293T cells at 1 uM by luciferase reporter gene assay. In kind it is cell-based. The note with it: HEK-293T. The procedure, abridged: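 HEK293T cells transiently co-transfected with Super(8x)TOPflash (TCF-firefly luciferase), TK-Renilla luciferase for normalization, and a Wnt3A-expressing vector to activate the pathway. Compounds tested at a single concentration of 1 μM, alongside untreated and DMSO vehicle controls. Firefly signal normalized to Renilla.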
Background: Reporter assays use an easily measured gene product as a stand-in for the process of interest.

The test system of series [2] is HEK-293T. Briefly: Inhibition of human recombinant TGFbeta2-induced Smad signaling in HEK293T cells at 0.01 to 5 uM by luciferase reporter gene assay. The series is classed as cell-based. A digest of the protocol: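 HEK293T cells carrying a SMAD response element reporter were stimulated with human recombinant TGFβ2. Compounds were incubated at 0.01, 0.1, 1 and 5 μM. Percent inhibition of the SMAD response was calculated relative to DMSO vehicle controls.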

The nature of series [3]: Inhibition of beta-catenin-dependent canonical Wnt3 pathway in human HEK293T cells by luciferase reporter gene assay. In kind it is cell-based. The note with it: HEK-293T.
Series [4] relates to H9. Briefly: Cardiogenic activity in human H9 cells at < 0.15 uM after 14 days by MYH6-mCherry reporter gene assay relative to 4-[(1R,2S,6R,7S)-3,5-dioxo-4-azatricyclo[5.2.1.0~2,6~]dec-8-en-4-yl]-N-quinolin-8-ylbenzamide. The series is classed as functional, cell-based. The procedure, abridged: (§1)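 hESC embryoid bodies grown to day 4, dissociated to single cells and plated in 384-well format with serial compound dilutions. At day 10 switched to serum-free medium with T3. At day 14 moved to PBS and imaged for red fluorescence. Total area and intensity of the MYH6-mCherry reporter were quantified per well and expressed as percent cardiogenesis, with the reference set to 100% at its maximum.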

Series [5] relates to H9. Briefly: Cardiogenic activity in human H9 cells after 14 days by MYH6-mCherry reporter gene assay relative to 4-[(1R,2S,6R,7S)-3,5-dioxo-4-azatricyclo[5.2.1.0~2,6~]dec-8-en-4-yl]-N-quinolin-8-ylbenzamide. In kind it is functional. A digest of the protocol: as §1
Series [6] in a line: Chemical stability in phosphate buffer pH 7.4 at 10 uM after 30 hrs by HPLC analysis. The note with it: pH 7.4, 30 h. In kind it is physicochemical. The procedure, abridged:
(§2)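 Degradation followed by HPLC, and half-life determined where degradation occurred.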

Series [7] has as its system HEK-293T. Briefly: Cytotoxicity against human HEK293T cells at 0.2 to 20 uM after 24 hrs by alamar blue assay. The series is classed as cell-based.
The nature of series [8]: Cardiogenic activity in human embryonic stem cells at 2 uM by MYH6 reporter gene assay relative to control. In kind it is functional, Embryonic stem cell.
The nature of series [9]: Cardiogenic activity in human embryonic stem cells at 2.5 uM by MYH6 reporter gene assay relative to control. In kind it is functional, Embryonic stem cell.
The nature of series [10]: Half life in phosphate buffer pH 7.4 at 10 uM by HPLC analysis. The series is classed as physicochemical. The procedure, abridged: as §2
In series [11] the test system is H9. Briefly: Cardiogenic activity in human H9 cells at 10 uM after 14 days by MYH6-mCherry reporter gene assay relative to 4-[(1R,2S,6R,7S)-3,5-dioxo-4-azatricyclo[5.2.1.0~2,6~]dec-8-en-4-yl]-N-quinolin-8-ylbenzamide. In kind it is functional. A digest of the protocol:
as §1

The test system of series [12] is Embryonic stem cell. Briefly: Cardiogenic activity in human embryonic stem cells at 50 uM by MYH6 reporter gene assay relative to control. The series is classed as functional, cell-based.

The term inhibition denotes the percentage by which the read-out fell short of the control. Broadly, the IC50 is the concentration needed to halve the response being measured. As to `CC(=O)c1ccccc1NC(=O)[C@H]1CC[C@H](N2C(=O)[C@@H]3[C@@H]4CC[C@@H](C4)[C@@H]3C2=O)CC1`, the figures for the inhibition in series [1] and in [2] were 91% and < 20%, respectively. Further, in series [3], the IC50 is 6 nM. For the same compound, the outcome in series [4] was Active. The compound also came in with an Activity in series [5] of 78%. Further, the Stability entry in [6] is on record as “Stable”.

`Oc1nc(-c2ccc(C(F)(F)F)cc2)nc2c1CSCC2` showed an IC50 in series [3] of 51 nM. Besides, the Activity entry in [7] is reported as “Non-toxic”. In addition, the “fold change (FC)” value in series [8] was determined as 1000.

In the case of `Cc1ccc2nc(NC(=O)CSc3nc4c(c(=O)n3-c3ccc(F)cc3)SCC4)sc2c1`, the IC50 in series [3] was 538 nM. Besides, the Activity result in [7] is on record as “Non-toxic”. In addition, the “fold change (FC)” value in [9] is 1000.

Take `O=C1[C@@H]2[C@@H]3CC[C@@H](C3)[C@@H]2C(=O)N1[C@H]1CC[C@H](C(=O)Nc2cccnc2)CC1`: the figures for the inhibition in series [1] and in [2] were 89% and < 20%, respectively. This compound also showed an IC50 in series [3] of 120 nM. The compound further gave an Activity in [5] of 15%. The Stability entry in series [6] is on record as “Stable”.

Broadly, the half-life is the time in which the quantity being followed falls by half. Lower therefore signals fast loss. The compound `O=C(Nc1ccc(N2C(=O)[C@@H]3[C@@H]4CC[C@@H](C4)[C@@H]3C2=O)cc1)c1cccc2cccnc12` registered an inhibition in [1] of 91%. This compound also returned an IC50 in series [3] of 119 nM. This compound showed a half-life at 10 µM in series [10] of 3.8 h. The Activity in series [5] is reported as 1%.

With `O=C1[C@@H]2[C@@H]3CC[C@@H](C3)[C@@H]2C(=O)N1[C@H]1CC[C@H](C(=O)Nc2cccc3ccncc23)CC1`, the inhibition in [1] is 91%. Besides, the Activity in series [11] was 24%; in series [5] it was “Dose-dependent effect”; in series [5] (record 2) it was 25%. For the same compound, in series [3], the IC50 turned out to be 93 nM.

`COc1ccc(/C=C2/SC(=S)N(CCCC(=O)O)C2=O)cc1OC` displayed an IC50 in [3] of 728 nM. For the same compound, the Activity result in series [7] was “Non-toxic”. Further, the result in series [12] was Active.

Regarding `O=C(Nc1cccc2cccnc12)c1ccc(N2C(=O)[C@@H]3[C@H](C2=O)[C@@H]2C=C[C@H]3C2)cc1`, the inhibition in [2] is < 20%. In addition, the Activity result is “Non-toxic” in series [7] and “Dose-dependent effect” in series [5]. In addition, in series [6], the Stability result is “Stable”.

As to `O=C1CCCc2cccc(NC(=O)[C@H]3CC[C@H](N4C(=O)[C@@H]5[C@@H]6CC[C@@H](C6)[C@@H]5C4=O)CC3)c21`, the figures for the inhibition in series [1] and in series [2] were 92% and < 20%, respectively. In series [3], the IC50 was 7 nM. Moreover, in [4], the result was Active. This compound also came in with an Activity in series [5] of 176%.
